Source: ChEMBL document CHEMBL3259739, “Synthesis and structure-activity relationship of trisubstituted thiazoles as Cdc7 kinase inhibitors” (Eur J Med Chem, 2014)
pIC50: −log10 of the molar value.

How the values were obtained:
[1] = molecular target: CDC7/DBF4 (Cell division cycle 7-related protein kinase/Activator of S phase kinase) (Homo sapiens, UniProt O00311); experiment: Inhibition of Cdc7/Dbf4 (unknown origin)-mediated phosphorylation of MCM2 by protein-A luminescent proximity homogenous assay; type: protein-complex assay
[2] = molecular target: Platelet-derived growth factor receptor beta (Homo sapiens) (UniProt P09619); experiment: Inhibition of PDGFRB (unknown origin) at 1 uM relative to control; conditions: values are per cent of control
Summary of the method: (§1)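 KinomeSCAN competitive binding panel of 100 kinases; compounds tested at 1 µM in duplicate; read-out is percent […] control.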

[3] = molecular target: Proto-oncogene tyrosine-protein kinase Src (Homo sapiens) (UniProt P12931); experiment: Inhibition of SRC (unknown origin) at 1 uM relative to control; conditions: values are per cent of control; summary of the method: as §1
[4] = molecular target: T1, TGF-beta receptor type-1 (Homo sapiens) (UniProt P36897); experiment: Inhibition of TGFBR1 (unknown origin) at 1 uM relative to control; conditions: values are per cent of control; summary of the method: as §1
T1 sequence (whole entry): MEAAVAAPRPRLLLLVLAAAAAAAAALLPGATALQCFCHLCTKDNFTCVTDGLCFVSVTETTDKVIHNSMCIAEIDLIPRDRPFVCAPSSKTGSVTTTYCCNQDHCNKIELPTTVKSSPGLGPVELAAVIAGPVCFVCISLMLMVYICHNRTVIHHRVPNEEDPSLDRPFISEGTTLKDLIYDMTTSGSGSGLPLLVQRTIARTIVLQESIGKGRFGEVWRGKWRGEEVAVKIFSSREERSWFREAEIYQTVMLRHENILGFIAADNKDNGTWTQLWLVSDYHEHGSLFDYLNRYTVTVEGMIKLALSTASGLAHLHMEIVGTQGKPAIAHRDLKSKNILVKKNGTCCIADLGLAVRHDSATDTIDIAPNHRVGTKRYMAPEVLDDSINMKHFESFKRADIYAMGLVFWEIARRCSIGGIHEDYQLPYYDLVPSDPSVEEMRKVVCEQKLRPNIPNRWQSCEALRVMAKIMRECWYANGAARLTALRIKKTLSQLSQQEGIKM

[5] = molecular target: Ribosomal protein S6 kinase alpha-5 (Homo sapiens) (UniProt O75582); experiment: Inhibition of RPS6KA5 (unknown origin) at 1 uM relative to control; conditions: values are per cent of control
[6] = molecular target: Cyclin-dependent kinase 2 (Homo sapiens) (UniProt P24941); experiment: Inhibition of CDK2 (unknown origin) at 1 uM relative to control; values are per cent of control
[7] = molecular target: T2, Rhodopsin kinase GRK1 (Homo sapiens) (UniProt Q15835); experiment: Inhibition of GRK1 (unknown origin) at 1 uM relative to control; values are per cent of control
T2 sequence (whole entry): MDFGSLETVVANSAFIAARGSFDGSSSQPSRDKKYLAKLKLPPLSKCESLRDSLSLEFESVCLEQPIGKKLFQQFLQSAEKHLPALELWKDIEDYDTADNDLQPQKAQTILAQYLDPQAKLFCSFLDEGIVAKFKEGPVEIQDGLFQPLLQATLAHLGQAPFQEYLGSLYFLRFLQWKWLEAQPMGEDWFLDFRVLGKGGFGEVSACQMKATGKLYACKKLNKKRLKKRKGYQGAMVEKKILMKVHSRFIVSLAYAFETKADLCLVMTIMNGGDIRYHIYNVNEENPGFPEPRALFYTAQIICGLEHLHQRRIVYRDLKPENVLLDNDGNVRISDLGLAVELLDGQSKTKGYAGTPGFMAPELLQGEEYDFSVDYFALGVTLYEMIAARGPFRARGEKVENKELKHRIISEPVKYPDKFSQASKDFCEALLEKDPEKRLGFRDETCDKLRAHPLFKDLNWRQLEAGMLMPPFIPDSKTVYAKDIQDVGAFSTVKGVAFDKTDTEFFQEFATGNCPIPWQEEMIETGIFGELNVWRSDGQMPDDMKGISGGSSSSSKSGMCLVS

[8] = molecular target: Serine/threonine-protein kinase Nek4 (Homo sapiens) (UniProt P51957); experiment: Inhibition of NEK4 (unknown origin) at 1 uM relative to control; values are per cent of control
[9] = molecular target: T3, Calcium/calmodulin-dependent protein kinase type IV (Homo sapiens) (UniProt Q16566); experiment: Inhibition of CAMK4 (unknown origin) at 1 uM relative to control; values are per cent of control
T3 sequence (whole entry): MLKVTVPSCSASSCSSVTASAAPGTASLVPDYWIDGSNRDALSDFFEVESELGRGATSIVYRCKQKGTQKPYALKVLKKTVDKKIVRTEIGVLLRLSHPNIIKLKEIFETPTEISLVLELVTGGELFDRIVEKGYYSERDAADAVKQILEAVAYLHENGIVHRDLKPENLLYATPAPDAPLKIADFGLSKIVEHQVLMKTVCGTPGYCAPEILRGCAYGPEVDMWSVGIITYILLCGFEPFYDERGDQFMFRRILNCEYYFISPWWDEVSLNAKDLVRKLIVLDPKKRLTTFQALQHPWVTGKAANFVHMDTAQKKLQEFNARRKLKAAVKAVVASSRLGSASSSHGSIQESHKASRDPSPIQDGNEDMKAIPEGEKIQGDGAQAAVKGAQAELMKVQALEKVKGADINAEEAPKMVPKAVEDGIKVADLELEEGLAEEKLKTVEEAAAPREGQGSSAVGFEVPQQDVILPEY

[10] = molecular target: Death-associated protein kinase 1 (Homo sapiens) (UniProt P53355); experiment: Inhibition of DAPK1 (unknown origin) at 1 uM relative to control; values are per cent of control
[11] = molecular target: LIM domain kinase 1 (Homo sapiens) (UniProt P53667); experiment: Inhibition of LIMK1 (unknown origin) at 1 uM relative to control; values are per cent of control
[12] = molecular target: Bone morphogenetic protein receptor type-1A (Homo sapiens) (UniProt P36894); experiment: Inhibition of BMPR1A (unknown origin) at 1 uM relative to control; values are per cent of control
[13] = molecular target: Calcium/calmodulin-dependent protein kinase type II subunit delta (Homo sapiens) (UniProt Q13557); experiment: Inhibition of CAMK2D (unknown origin) at 1 uM relative to control; values are per cent of control
[14] = molecular target: Casein kinase II subunit alpha (Homo sapiens) (UniProt P68400); experiment: Inhibition of CSNK2A1 (unknown origin) at 1 uM relative to control; values are per cent of control
Chain of Casein kinase II subunit alpha (Homo sapiens) (P68400 whole entry, looked up): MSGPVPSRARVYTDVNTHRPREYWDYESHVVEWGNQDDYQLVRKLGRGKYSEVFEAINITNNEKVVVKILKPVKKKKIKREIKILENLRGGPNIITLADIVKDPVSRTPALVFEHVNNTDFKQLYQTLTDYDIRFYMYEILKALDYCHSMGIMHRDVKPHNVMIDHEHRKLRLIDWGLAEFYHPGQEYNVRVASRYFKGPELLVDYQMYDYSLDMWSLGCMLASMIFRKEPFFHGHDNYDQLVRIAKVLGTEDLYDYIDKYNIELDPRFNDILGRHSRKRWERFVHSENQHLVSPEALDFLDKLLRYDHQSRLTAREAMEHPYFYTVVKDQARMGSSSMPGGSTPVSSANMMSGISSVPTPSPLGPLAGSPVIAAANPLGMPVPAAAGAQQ

Chain of Death-associated protein kinase 1 (Homo sapiens) (P53355 whole entry, looked up, the tested form may be a part): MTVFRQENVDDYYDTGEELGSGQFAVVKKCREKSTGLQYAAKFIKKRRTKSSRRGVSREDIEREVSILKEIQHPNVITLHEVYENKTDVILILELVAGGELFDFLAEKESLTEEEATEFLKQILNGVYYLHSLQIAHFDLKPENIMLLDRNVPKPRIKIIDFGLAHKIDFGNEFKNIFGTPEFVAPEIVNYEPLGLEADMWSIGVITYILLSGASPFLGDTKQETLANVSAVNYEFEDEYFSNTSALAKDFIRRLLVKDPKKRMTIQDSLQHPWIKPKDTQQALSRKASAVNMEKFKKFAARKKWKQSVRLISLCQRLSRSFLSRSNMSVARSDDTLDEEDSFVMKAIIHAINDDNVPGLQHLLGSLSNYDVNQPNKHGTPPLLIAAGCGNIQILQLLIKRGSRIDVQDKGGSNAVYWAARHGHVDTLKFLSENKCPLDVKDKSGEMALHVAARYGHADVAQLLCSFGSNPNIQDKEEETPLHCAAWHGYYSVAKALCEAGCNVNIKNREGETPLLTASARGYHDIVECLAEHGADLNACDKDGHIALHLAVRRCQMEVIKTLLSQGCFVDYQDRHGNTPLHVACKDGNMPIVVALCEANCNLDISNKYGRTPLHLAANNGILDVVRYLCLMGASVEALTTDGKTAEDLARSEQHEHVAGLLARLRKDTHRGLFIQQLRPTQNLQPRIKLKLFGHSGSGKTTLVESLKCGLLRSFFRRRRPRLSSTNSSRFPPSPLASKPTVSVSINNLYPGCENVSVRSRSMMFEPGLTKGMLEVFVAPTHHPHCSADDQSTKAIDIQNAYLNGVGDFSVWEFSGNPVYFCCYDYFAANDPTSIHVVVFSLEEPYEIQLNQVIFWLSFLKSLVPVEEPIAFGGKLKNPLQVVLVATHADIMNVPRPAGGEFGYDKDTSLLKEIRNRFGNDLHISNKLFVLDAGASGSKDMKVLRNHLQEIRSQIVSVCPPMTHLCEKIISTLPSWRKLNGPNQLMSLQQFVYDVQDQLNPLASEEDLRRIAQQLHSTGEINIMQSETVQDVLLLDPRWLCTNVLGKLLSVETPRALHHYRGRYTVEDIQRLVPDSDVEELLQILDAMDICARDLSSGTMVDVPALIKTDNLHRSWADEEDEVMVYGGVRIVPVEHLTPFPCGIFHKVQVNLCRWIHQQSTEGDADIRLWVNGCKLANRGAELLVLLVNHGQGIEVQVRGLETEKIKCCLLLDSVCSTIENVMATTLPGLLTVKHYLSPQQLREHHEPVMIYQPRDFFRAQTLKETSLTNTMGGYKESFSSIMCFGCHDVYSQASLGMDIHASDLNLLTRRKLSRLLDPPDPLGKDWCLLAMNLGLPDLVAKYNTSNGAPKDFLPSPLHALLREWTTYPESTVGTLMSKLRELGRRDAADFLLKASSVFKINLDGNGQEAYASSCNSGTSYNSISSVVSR
Chain of Bone morphogenetic protein receptor type-1A (Homo sapiens) (P36894 whole entry): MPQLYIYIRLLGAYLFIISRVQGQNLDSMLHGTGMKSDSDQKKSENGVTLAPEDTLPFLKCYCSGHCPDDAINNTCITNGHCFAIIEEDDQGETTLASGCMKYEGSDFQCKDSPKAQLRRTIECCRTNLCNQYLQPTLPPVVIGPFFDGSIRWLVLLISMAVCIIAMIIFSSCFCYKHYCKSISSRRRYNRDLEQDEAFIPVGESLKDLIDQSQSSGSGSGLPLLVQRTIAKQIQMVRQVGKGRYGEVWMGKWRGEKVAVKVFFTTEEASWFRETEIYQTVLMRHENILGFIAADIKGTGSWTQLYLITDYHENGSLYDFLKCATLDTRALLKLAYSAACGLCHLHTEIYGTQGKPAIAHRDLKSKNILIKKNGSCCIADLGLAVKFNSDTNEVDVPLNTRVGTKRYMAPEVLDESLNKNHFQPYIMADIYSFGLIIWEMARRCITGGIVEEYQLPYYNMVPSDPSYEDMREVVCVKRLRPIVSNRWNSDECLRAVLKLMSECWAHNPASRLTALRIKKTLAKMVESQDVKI
Chain of Calcium/calmodulin-dependent protein kinase type II subunit delta (Homo sapiens) (Q13557 whole entry): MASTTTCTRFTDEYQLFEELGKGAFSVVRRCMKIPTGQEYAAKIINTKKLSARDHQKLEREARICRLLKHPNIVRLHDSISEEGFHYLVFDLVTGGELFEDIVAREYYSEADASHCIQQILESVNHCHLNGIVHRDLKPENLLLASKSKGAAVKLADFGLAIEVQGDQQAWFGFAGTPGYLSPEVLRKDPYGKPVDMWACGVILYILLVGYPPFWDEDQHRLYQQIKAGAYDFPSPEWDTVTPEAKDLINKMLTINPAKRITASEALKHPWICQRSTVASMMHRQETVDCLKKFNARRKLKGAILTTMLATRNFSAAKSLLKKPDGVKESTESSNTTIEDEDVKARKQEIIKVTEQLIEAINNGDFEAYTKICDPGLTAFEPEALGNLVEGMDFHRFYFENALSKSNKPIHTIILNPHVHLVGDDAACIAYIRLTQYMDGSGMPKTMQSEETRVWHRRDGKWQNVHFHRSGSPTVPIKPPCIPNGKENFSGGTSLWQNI
Chain of CDC7/DBF4 (Cell division cycle 7-related protein kinase/Activator of S phase kinase) (Q9UBU7 whole entry): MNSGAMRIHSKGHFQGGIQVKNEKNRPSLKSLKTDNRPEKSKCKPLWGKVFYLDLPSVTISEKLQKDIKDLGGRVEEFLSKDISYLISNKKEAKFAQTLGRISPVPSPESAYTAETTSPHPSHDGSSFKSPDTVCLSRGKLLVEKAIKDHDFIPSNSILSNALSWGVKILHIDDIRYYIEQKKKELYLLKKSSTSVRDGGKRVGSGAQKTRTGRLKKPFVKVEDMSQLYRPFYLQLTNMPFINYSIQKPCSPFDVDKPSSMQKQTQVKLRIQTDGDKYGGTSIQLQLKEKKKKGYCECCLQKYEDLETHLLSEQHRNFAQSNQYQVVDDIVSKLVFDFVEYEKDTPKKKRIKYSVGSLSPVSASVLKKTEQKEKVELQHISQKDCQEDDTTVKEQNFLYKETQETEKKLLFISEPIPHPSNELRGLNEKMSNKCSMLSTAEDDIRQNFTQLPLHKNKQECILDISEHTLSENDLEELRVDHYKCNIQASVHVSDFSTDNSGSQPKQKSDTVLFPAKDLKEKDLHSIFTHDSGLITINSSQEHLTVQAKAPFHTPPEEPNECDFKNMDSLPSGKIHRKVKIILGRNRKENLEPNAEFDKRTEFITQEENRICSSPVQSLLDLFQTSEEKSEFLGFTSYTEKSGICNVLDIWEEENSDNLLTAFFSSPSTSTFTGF
Chain of CDC7/DBF4 (Cell division cycle 7-related protein kinase/Activator of S phase kinase) (O00311 whole entry): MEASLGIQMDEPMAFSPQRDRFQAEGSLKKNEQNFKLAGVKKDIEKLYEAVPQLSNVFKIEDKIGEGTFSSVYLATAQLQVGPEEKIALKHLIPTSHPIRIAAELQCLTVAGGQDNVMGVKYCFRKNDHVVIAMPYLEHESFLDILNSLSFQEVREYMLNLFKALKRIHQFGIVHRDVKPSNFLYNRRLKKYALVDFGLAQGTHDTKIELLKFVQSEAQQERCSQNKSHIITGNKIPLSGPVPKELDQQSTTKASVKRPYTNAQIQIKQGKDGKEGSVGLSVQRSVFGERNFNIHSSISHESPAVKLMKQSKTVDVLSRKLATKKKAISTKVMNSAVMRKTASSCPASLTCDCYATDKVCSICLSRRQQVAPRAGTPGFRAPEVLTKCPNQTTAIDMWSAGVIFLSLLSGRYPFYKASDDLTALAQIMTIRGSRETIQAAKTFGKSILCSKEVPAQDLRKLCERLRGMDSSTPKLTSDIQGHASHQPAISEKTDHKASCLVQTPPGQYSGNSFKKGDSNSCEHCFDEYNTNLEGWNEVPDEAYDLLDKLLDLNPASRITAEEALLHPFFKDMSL
Chain of Proto-oncogene tyrosine-protein kinase Src (Homo sapiens) (P12931 2-536 limits assumed): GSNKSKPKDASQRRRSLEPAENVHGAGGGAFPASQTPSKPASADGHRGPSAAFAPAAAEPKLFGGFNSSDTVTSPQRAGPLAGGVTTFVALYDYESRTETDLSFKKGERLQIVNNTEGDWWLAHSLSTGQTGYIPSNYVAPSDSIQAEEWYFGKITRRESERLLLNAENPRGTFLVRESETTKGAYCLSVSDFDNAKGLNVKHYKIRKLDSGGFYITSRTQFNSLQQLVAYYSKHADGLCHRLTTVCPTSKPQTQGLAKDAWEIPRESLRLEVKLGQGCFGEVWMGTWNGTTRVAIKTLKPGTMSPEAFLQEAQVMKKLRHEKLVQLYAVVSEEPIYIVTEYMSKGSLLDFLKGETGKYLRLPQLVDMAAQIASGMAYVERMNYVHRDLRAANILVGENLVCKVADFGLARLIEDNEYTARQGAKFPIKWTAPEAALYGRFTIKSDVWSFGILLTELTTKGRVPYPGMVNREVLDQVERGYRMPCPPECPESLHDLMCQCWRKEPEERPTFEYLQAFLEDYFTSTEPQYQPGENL

pIC50 [1] | residual binding, % of control [2] [%] | residual binding, % of control [3] [%] | residual binding, % of control [4] [%] | residual binding, % of control [5] [%] | residual activity [6] [%] | residual activity [7] [%] | residual activity [8] [%] | residual activity [9] [%] | residual activity [11] [%] | residual activity [12] [%] | residual activity [13] [%] | residual activity [14] [%] | SMILES | residual activity [10] [%]
6.49 | 89 | 81 | 100 | 100 | 100 | 99 | 100 | 76 | 100 | 82 | 79 | 50 | CCOC(=O)c1sc(-c2ccncc2)nc1O | 77
8.17 | 62 | 100 | 72 | 100 | 84 | 100 | 76 | 100 | 78 | 81 | 93 | 95 | COc1ccc(-c2nc(-c3ccnc(N)n3)sc2C(N)=O)c(Cl)c1 | 100

SMILES | pIC50 [1] | residual binding, % of control [2] [%] | residual binding, % of control [3] [%] | residual binding, % of control [4] [%] | residual binding, % of control [5] [%] | residual activity [6] [%] | residual activity [7] [%] | residual activity [8] [%] | residual activity [9] [%] | residual activity [11] [%] | residual activity [12] [%] | residual activity [13] [%] | residual activity [14] [%] | residual activity [10] [%]
NC(=O)c1sc(-c2ccnc(N)n2)nc1-c1ccc(Cl)cc1Cl | 8.42 | 52 | 100 | 91 | 100 | 100 | 75 | 93 | 100 | 100 | 94 | 90 | 66 | 100
